Values after ≈ are worked out from the molar mass of the structure shown. A value given as a limit tells only on which side of the number the result lay.

As a reminder, the IC50 is the concentration needed to halve the response being measured. One may read the MIC as the least concentration at which growth counts as inhibited.

The target of test [1] is T1, Tyrosine-protein phosphatase non-receptor type 1 (Homo sapiens, UniProt P18031).
T1 sequence (P18031 whole entry): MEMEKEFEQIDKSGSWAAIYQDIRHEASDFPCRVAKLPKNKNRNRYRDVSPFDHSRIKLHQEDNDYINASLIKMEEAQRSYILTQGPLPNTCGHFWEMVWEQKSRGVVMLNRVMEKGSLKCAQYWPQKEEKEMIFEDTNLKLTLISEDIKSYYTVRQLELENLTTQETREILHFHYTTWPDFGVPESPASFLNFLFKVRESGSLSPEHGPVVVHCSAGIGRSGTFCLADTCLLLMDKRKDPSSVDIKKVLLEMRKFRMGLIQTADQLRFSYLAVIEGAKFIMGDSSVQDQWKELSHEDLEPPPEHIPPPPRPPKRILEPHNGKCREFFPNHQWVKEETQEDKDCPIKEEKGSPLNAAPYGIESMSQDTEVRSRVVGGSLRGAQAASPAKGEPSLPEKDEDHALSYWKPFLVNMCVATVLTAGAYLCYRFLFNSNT
Put plainly: Inhibition of human recombinant GST-tagged PTP1B expressed in Escherichia coli BL21 (DE3) using pNPP as substrate measured for 2 mins by colorimetric analysis.

Test [2] deals with Staphylococcus aureus. Put plainly: Antibacterial activity against Staphylococcus aureus RN4220 assessed as reduction in bacterial cell growth incubated for 24 hrs by ELISA. The note with it: RN4220, 24 h. In kind it is functional. The gist of the method: (§1)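 MICs determined by serial dilution in 96-well microtiter plates. The strain panel included Gram-positive S. aureus strains and multidrug-resistant clinical isolates. Gatifloxacin, moxifloxacin, norfloxacin and oxacillin served as antibacterial positive controls.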
(In general: In an ELISA, binding on a coated surface is turned into a signal by an enzyme label.)

The next test concerns Streptococcus mutans. The experiment in a line: Antibacterial activity against Streptococcus mutans KCTC3289 assessed as reduction in bacterial cell growth incubated for 24 hrs by ELISA. In kind it is functional. The note with it: KCTC3289, 24 h. In short, it runs like this:
(§2)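 MIC determined by serial dilution in 96-well microtiter plates. Strains used were E. coli 1924 and P. aeruginosa 2742 (Gram-negative), S. mutans 3289 (Gram-positive) and the fungus C. albicans 7535. Gatifloxacin, moxifloxacin, norfloxacin and oxacillin served as antibacterial reference agents, and fluconazole as the antifungal reference.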

Test [3] relates to Escherichia coli. Put plainly: Antibacterial activity against Escherichia coli 1924 assessed as reduction in bacterial cell growth incubated for 24 hrs by ELISA. In kind it is functional. The note with it: Escherichia coli, 1924, 24 h. In short, it runs like this:
as §2

The test system of the next test is Pseudomonas aeruginosa. The experiment in a line: Antibacterial activity against Pseudomonas aeruginosa 2742 assessed as reduction in bacterial cell growth incubated for 24 hrs by ELISA. In kind it is functional. The note with it: Pseudomonas aeruginosa, 2742, 24 h. The gist of the method:
as §2

The test system of another test is Candida albicans. Put plainly: Antifungal activity against Candida albicans 7535 assessed as reduction in bacterial cell growth incubated for 24 hrs by ELISA. In kind it is functional. The note with it: Candida albicans, 7535, 24 h. The gist of the method:
as §2

The subject of test [4] is Staphylococcus aureus. The experiment in a line: Antibacterial activity against Methicillin-resistant Staphylococcus aureus CCARM 3167 assessed as reduction in bacterial cell growth incubated for 24 hrs by ELISA. In kind it is functional. The note with it: CCARM 3167, 24 h. In short, it runs like this:
as §1

The test system of test [5] is Staphylococcus aureus. The experiment in a line: Antibacterial activity against Methicillin-resistant Staphylococcus aureus CCARM 3506 assessed as reduction in bacterial cell growth incubated for 24 hrs by ELISA. The note with it: CCARM 3506, 24 h. In kind it is functional. In short, it runs like this:
as §1

In test [6] the test system is Staphylococcus aureus. Put plainly: Antibacterial activity against Quinolone-resistant Staphylococcus aureus CCARM 3505 assessed as reduction in bacterial cell growth incubated for 24 hrs by ELISA. In kind it is functional. The note with it: CCARM 3505, 24 h. The gist of the method:
as §1

The test system of test [7] is Staphylococcus aureus. The experiment in a line: Antibacterial activity against Quinolone-resistant Staphylococcus aureus CCARM 3519 assessed as reduction in bacterial cell growth incubated for 24 hrs by ELISA. In kind it is functional. The note with it: CCARM 3519, 24 h. The gist of the method: as §1
For test [8], the system named is Staphylococcus aureus. Put plainly: Potency index, ratio of MIC of norfloxacin to MIC of compound for antibacterial activity against Methicillin-resistant Staphylococcus aureus CCARM 3167 assessed as reduction in bacterial cell growth incubated for 24 hrs by ELISA. In kind it is functional.
For test [9], the system named is Staphylococcus aureus. Put plainly: Potency index, ratio of MIC of norfloxacin to MIC of compound for antibacterial activity against Methicillin-resistant Staphylococcus aureus CCARM 3506 assessed as reduction in bacterial cell growth incubated for 24 hrs by ELISA. In kind it is functional.
In test [10] the test system is Staphylococcus aureus. The experiment in a line: Potency index, ratio of MIC of oxacillin to MIC of compound for antibacterial activity against Methicillin-resistant Staphylococcus aureus CCARM 3167 assessed as reduction in bacterial cell growth incubated for 24 hrs by ELISA. In kind it is functional.
Test [11] deals with Staphylococcus aureus. The experiment in a line: Potency index, ratio of MIC of oxacillin to MIC of compound for antibacterial activity against Methicillin-resistant Staphylococcus aureus CCARM 3506 assessed as reduction in bacterial cell growth incubated for 24 hrs by ELISA. In kind it is functional.
Test [12] has as its system Staphylococcus aureus. Put plainly: Antibacterial activity against Staphylococcus aureus KCTC209 assessed as reduction in bacterial cell growth incubated for 24 hrs by ELISA. In kind it is functional. The note with it: KCTC209, 24 h. In short, it runs like this:
as §1

For test [13], the system named is Staphylococcus aureus. Put plainly: Antibacterial activity against Staphylococcus aureus KCTC503 assessed as reduction in bacterial cell growth incubated for 24 hrs by ELISA. In kind it is functional. The note with it: KCTC503, 24 h. The gist of the method: as §1
The subject of test [14] is Staphylococcus aureus. The experiment in a line: Potency index, ratio of MIC of gatifloxacin to MIC of compound for antibacterial activity against Staphylococcus aureus KCTC503 assessed as reduction in bacterial cell growth incubated for 24 hrs by ELISA. In kind it is functional.
For test [15], the system named is Escherichia coli. The experiment in a line: Potency index, ratio of MIC of gatifloxacin to MIC of compound for antibacterial activity against Escherichia coli 1924 assessed as reduction in bacterial cell growth incubated for 24 hrs by ELISA. In kind it is functional.
For test [16], the system named is Escherichia coli. Put plainly: Potency index, ratio of MIC of moxifloxacin to MIC of compound for antibacterial activity against Escherichia coli 1924 assessed as reduction in bacterial cell growth incubated for 24 hrs by ELISA. In kind it is functional.

On to `O=C(O)C(Cc1c[nH]c2ccccc12)N1C(=O)/C(=C/c2ccc3cc(OCc4ccc(Cl)cc4)ccc3c2)SC1=S` (centres undefined), for which the IC50 in test [1] stood at 720 nM. Further, the MIC with Staphylococcus aureus [2] was 2 µg/mL (≈ 3.34 µM); with Streptococcus mutans, 2 µg/mL (≈ 3.34 µM); in the test on Escherichia coli [3], 2 µg/mL (≈ 3.34 µM); with Pseudomonas aeruginosa, greater than 64 µg/mL; with Candida albicans, greater than 64 µg/mL; in the test on Staphylococcus aureus [4] it was 2 µg/mL (≈ 3.34 µM). Further, the MIC with Staphylococcus aureus [5] worked out at 2 µg/mL (≈ 3.34 µM); in the test with Staphylococcus aureus [6] it was 2 µg/mL (≈ 3.34 µM); with Staphylococcus aureus [7] it was 4 µg/mL (≈ 6.68 µM). The Ratio came to 4 in the test with Staphylococcus aureus [8], 4 in the test on Staphylococcus aureus [9], 64 in the test with Staphylococcus aureus [10] and 64 in the test on Staphylococcus aureus [11].
Take `COc1cc(/C=C2\SC(=S)N(C(Cc3c[nH]c4ccccc34)C(=O)O)C2=O)ccc1OCc1ccc(Cl)cc1Cl` (centres undefined): the IC50 in test [1] was determined as 700 nM. The MIC with Staphylococcus aureus [2] was 2 µg/mL (≈ 3.26 µM); with Staphylococcus aureus [12], 2 µg/mL (≈ 3.26 µM); in the test with Staphylococcus aureus [13] it was 2 µg/mL (≈ 3.26 µM); in the test with Streptococcus mutans, 2 µg/mL (≈ 3.26 µM); in the test with Escherichia coli [3], 2 µg/mL (≈ 3.26 µM); with Pseudomonas aeruginosa, greater than 64 µg/mL. Besides, the MIC in the test on Candida albicans was greater than 64 µg/mL; in the test on Staphylococcus aureus [4], 2 µg/mL (≈ 3.26 µM); in the test with Staphylococcus aureus [5], 2 µg/mL (≈ 3.26 µM); in the test with Staphylococcus aureus [6], 2 µg/mL (≈ 3.26 µM); in the test with Staphylococcus aureus [7], 2 µg/mL (≈ 3.26 µM). Further, the Ratio with Staphylococcus aureus [8] was found to be 4; in the test with Staphylococcus aureus [9], 4; in the test with Staphylococcus aureus [10] it was 64; in the test with Staphylococcus aureus [11], 64.
For `O=C(O)C(Cc1c[nH]c2ccccc12)N1C(=O)/C(=C/c2ccc(OCc3ccc(Br)cc3)cc2)SC1=S` (centres undefined), the IC50 in [1] worked out at 2600 nM. Besides, the minimum inhibitory concentration (MIC) in the test with Staphylococcus aureus [2] was 1 µg/mL (≈ 1.68 µM); with Staphylococcus aureus [12], 4 µg/mL (≈ 6.74 µM); in the test with Staphylococcus aureus [13] it was 2 µg/mL (≈ 3.37 µM); in the test with Streptococcus mutans it was 1 µg/mL (≈ 1.68 µM); in the test on Escherichia coli [3] it was 1 µg/mL (≈ 1.68 µM); in the test on Pseudomonas aeruginosa it was greater than 64 µg/mL. Besides, the MIC is greater than 64 µg/mL with Candida albicans; 2 µg/mL (≈ 3.37 µM) with Staphylococcus aureus [4]; 2 µg/mL (≈ 3.37 µM) in the test with Staphylococcus aureus [5]; 2 µg/mL (≈ 3.37 µM) in the test with Staphylococcus aureus [6]; 2 µg/mL (≈ 3.37 µM) in the test with Staphylococcus aureus [7]. Further, the Ratio in the test with Staphylococcus aureus [14] was 2; in the test with Escherichia coli [15] it was 2; in the test on Escherichia coli [16], 2; in the test on Staphylococcus aureus [8], 4; in the test on Staphylococcus aureus [9], 4; in the test on Staphylococcus aureus [10], 64. Further, in the test with Staphylococcus aureus [11], the Ratio is listed as 64.
